Screens as filed in PubChem BioAssay.
core dimer inh = inhibitors of HCV core protein dimerization, primary screen, biochemical, TR-FRET, high-throughput | TR-FRET GST/Flag-core106 dimerization, 1536-well | inhibition, % at 5 µM | hit rate 0.33% among 300,000;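 active = inhibition above the mean of all tested compounds plus 3 SD, set per screening campaign, cut at about 45% in these data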
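System: GST-tagged and Flag-tagged HCV core protein residues 1-106 / Input: core106 proteins, GST 13.5 nM and Flag 17 nM / Buffer or medium: KF-containing HEPES buffer, pH 7.45, DTT, CHAPS, BSA / Probe or stimulus: Eu-anti-GST and XL665-anti-Flag labelled anti-tag antibodies / Schedule: 4 h, 22.5 °C incubation / Technique: TR-FRET 671 and 617 nm emission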
APOBEC3G inh = APOBEC3G DNA deaminase inhibitors, primary screen, biochemical, fluorescence, single-stranded DNA substrate, uHTS | inhibition, % at 20 µM | DNA dC->dU-editing enzyme APOBEC-3G (Homo sapiens), Q9HC16 | AID 493012, 2011 | hit rate 0.28% among 330,000 | recombinant A3G, ssDNA deamination FAM/TAMRA fluorescence;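 active = inhibition of at least 40% at 20 µM, with no more than 30% in the related APOBEC3A deaminase screen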;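 note: plate controls were DMSO wells with A3G for no effect and wells lacking A3G enzyme for full effect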
APOBEC3A inh = APOBEC3A ssDNA deaminase inhibitors, primary screen, selectivity assay for APOBEC3G inhibitor project, biochemical, FAM/TAMRA oligo cleavage fluorescence; DNA dC->dU-editing enzyme APOBEC-3A (Homo sapiens), P31941; inhibition, % at 20 µM; AID 493011, 2011; hit rate 0.41% among 330,000; recombinant A3A, FAM/TAMRA ssDNA deamination fluorescence;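 active = at least 40% inhibition at 20 µM here, with at most 30% in a related deaminase screen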;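 note: plate controls were A3A with DMSO for no effect and wells lacking A3A enzyme for full effect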
NS3 helicase inh = inhibitors of HCV NS3 helicase, primary screen, biochemical, Cy5 molecular beacon fluorescence. Hepatitis C virus NS3 helicase. NS3 helicase DNA unwinding. inhibition, % at 10.9 µM. hit rate 0.56% among 290,000. AID 1800, 2009;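 active = inhibition above the mean of all tested compounds plus 3 SD, set per campaign, cut at about 35% in these data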;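 note: 0% = DMSO wells and 100% = thioflavine S control wells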
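assay system = NS3 helicase fragment of HCV | buffer or medium = MOPS pH 6.5, MgCl2, DTT, Tween20, BSA | timing = 60 min unwinding reaction at 25 °C after ATP addition | signal = Cy5 beacon fluorescence read at start and 1 h | read-out basis = % inhibition of unwinding | control set = low DMSO, high thioflavine S at 110 µM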
ABHD5-PLIN5 inh = ABHD5-PLIN5 interaction inhibitors, primary screen, cell lysate, split luciferase complementation, luminescence | Perilipin-5 (Homo sapiens) + 1-acylglycerol-3-phosphate O-acyltransferase ABHD5 (Homo … | Split G. princeps luciferase complementation, 4 h | inhibition, % at 4 µM | hit rate 0.78% among 360,000 | AID 602281, 2012;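 active = inhibition above the mean inhibition across every tested compound plus 3 SD, cut at about 22% in these data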;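 note: 0% = DMSO only wells and the 100% control is not disclosed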
PRMT1 FP inh = PRMT1 methyltransferase inhibitors, primary screen, biochemical, fluorescence polarization | hit rate 1.3% among 370,000 | Protein arginine N-methyltransferase 1 (Homo sapiens), Q99873 | recombinant PRMT1, activity-based probe fluorescence polarization | inhibition, % at 2.79 µM;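 active = inhibition above about 21% made by adding two undisclosed values, limit read from the data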
Target sequence (Q99873 whole entry, looked up): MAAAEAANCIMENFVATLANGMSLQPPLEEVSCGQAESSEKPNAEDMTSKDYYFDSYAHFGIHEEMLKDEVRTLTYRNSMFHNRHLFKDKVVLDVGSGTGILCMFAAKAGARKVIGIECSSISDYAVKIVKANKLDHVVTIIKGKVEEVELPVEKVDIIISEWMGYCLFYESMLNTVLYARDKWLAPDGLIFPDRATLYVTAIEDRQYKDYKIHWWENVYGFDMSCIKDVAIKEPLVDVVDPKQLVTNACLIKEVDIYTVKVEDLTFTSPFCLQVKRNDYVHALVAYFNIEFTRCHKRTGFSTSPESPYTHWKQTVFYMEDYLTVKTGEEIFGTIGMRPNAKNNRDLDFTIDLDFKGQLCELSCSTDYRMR
A3A conf = APOBEC3A deaminase inhibitors, retest, confirmation, selectivity assay for APOBEC3G inhibitor project, biochemical, single concentration, fluorescence readout; shares compounds with APOBEC3A inh; recombinant A3A, ssDNA deaminase UDG fluorescence assay; inhibition, % at 20 µM; hit rate 63% among 1,400;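 active = inhibition reaching a set limit, 80% of the first screen's cutoff, at 20 µM in any replicate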;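 note: plate controls were DMSO wells with A3A for no effect and wells lacking A3A enzyme for full effect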
UDG A3A counter = E. coli UDG inhibitors, confirmation, counter-screen for APOBEC3A inhibitor project, biochemical, single concentration, fluorescence, FAM/TAMRA oligo; shares compounds with APOBEC3A inh; UDG counterscreen, FAM/TAMRA uracil oligo fluorescence; inhibition, % at 20 µM; AID 504714, 2011; 1,000 tested, under 10 active; call rule not given here
Numbers without * were called inactive; . = no result given. A selection: hits, their analogues and other compounds. The true share with any hit is near 2.9%.

SMILES | core dimer inh | APOBEC3G inh | APOBEC3A inh | NS3 helicase inh | ABHD5-PLIN5 inh | PRMT1 FP inh | A3A conf | UDG A3A counter
Cc1cccc(S(=O)(=O)Nc2nc3ccccc3nc2NCc2ccco2)c1 | 2 | 2 | 7 | 16 | 1 | 1 | . | .
Cn1c(=O)n(C)c2cc(C(=O)O)ccc21 | 1 | -3 | 60* | -3 | 6 | 1 | -61 | 2
O=C(CC(=O)c1cc(Cl)ccc1O)c1ccccc1 | 4 | -1 | -4 | 6 | -3 | 0 | . | .
CCN1/C(=C/c2ccc3cc(C)ccc3[n+]2CC)Sc2cc(C)c(C)cc21 | . | 19 | 57* | -43 | 12 | -7 | 80* | .
CC12CCC(C(=O)CC1=O)C2(C)C (stereo not drawn) | . | . | . | . | -10 | -4 | . | .
O=[N+]([O-])c1ccccc1OCCCOc1cccc2cccnc12 | 4 | -1 | -1 | -17 | 2 | 3 | . | .
Cc1ccc([N+](=O)[O-])cc1Nc1nc(N2CCCC2)nc(N2CCCC2)n1 | 4 | -4 | -1 | -28 | -4 | -5 | . | .
Cc1cc(=O)[nH]c(SCC(=O)NCc2ccco2)n1 | -7 | 18 | 65* | 10 | 5 | 2 | 55* | 1
N=C(N)Cc1ccccc1Sc1ccccc1 | -11 | 1 | 42* | 10 | 13 | 3 | 1 | .
CCN(CC)CCNC(=O)c1ccc(NC(=O)C2CCN(c3ncnc4sc(C)c(C)c34)CC2)cc1 | 4 | 16 | 44* | -76 | 13 | 2 | 57* | .
CCOc1ccccc1NC(=O)CSc1nnc(CNC(=O)c2cccs2)o1 | -1 | -9 | -5 | 2 | 0 | 2 | . | .
C[n+]1ccc(/C=C/c2c[nH]c3ccc(F)cc23)cc1 | . | 12 | 49* | -8 | 0 | -18 | 45* | .
CCn1c(SCC(=O)N2CCc3ccccc32)nnc1-c1ccncc1 | 6 | 20 | 49* | 7 | 1 | 6 | 27 | .
Cc1cccc(C)c1NC(=O)C(c1ccccc1F)n1c(=O)c(-c2ccccc2)nc2ccccc21 (stereo not drawn) | . | . | . | . | 3 | -1 | . | .
N#CC1(NC(=O)COc2ccccc2[N+](=O)[O-])CCCCC1 | 2 | 3 | 48* | . | -4 | -2 | 22 | .
O=C(Nc1nc2c(s1)CCCC2)C1CCCN1C(=O)c1cccs1 (stereo not drawn) | -6 | 20 | 54* | 13 | 7 | 1 | 46* | -1
CC(NS(=O)(=O)OCC(Cl)(Cl)Cl)c1ccc(Br)cc1 (stereo not drawn) | 0 | -9 | -1 | 29 | -8 | -5 | . | .
O=C(CCN1CCN(c2ccccc2)CC1)c1ccc(Cl)cc1 | 3 | -2 | 2 | -5 | 4 | 15 | . | .
Cc1onc(-c2ccccc2)c1C(=O)Nc1ccc(Br)cc1Cl | 7 | -4 | -5 | 8 | 11 | -2 | . | .
CCn1ncc(-c2ccnc3cc(C(=O)O)nn23)c1C | 31 | -13 | 94* | 1 | 3 | 3 | 77* | -3
COc1ccc(Br)cc1CN(C)C(=O)C1=CC=CN2CCS(=O)(=O)N=C12 | . | 3 | 55* | . | 5 | 0 | 51* | 3
COc1cccc(OCCn2cc(C(C)=O)c3ccccc32)c1 | 0 | 7 | 48* | 13 | -6 | 2 | 14 | .
